In data set [1] the target is T1, Oxysterols receptor LXR-beta (Homo sapiens, UniProt P55055).
T1 sequence (P55055 whole entry): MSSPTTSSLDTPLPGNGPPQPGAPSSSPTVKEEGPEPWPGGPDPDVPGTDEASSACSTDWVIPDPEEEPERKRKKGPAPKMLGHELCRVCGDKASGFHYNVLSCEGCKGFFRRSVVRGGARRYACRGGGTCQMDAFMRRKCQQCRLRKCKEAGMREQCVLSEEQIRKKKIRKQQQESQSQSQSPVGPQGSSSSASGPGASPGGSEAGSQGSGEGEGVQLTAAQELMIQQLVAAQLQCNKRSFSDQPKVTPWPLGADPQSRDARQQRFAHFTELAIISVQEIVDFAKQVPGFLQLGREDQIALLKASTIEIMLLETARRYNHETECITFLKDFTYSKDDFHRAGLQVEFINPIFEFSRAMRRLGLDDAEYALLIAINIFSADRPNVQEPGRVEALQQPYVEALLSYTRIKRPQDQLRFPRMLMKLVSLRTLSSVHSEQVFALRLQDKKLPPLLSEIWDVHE
As to the kind of experiment: Activation of GAL4 fused human LXR beta expressed in HEK293 cells after 24 hrs by luciferase reporter gene assay. It is filed as cell-based. In short, it runs like this: (§1)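 HEK293 cells (4x10⁴/well), grown in DMEM with 10% FBS at 37 °C under 5% CO₂, transiently co-transfected with pMH100X4-TK-luc, Renilla and the Gal4-LXR-α or Gal4-LXR-β plasmid. Dosing began 6 h after transfection and lasted 24 h, at 32, 16, 8, 4, 2 and 1 μM. Dual luciferase read-out. EC50 came from dose-response curves, averaged over three to five independent experiments, ± SD.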
(In general: In a reporter assay the amount or activity of a reporter protein is the signal.)

The target of data set [2] is T2, Oxysterols receptor LXR-alpha (Homo sapiens, UniProt Q13133).
T2 sequence (Q13133 whole entry): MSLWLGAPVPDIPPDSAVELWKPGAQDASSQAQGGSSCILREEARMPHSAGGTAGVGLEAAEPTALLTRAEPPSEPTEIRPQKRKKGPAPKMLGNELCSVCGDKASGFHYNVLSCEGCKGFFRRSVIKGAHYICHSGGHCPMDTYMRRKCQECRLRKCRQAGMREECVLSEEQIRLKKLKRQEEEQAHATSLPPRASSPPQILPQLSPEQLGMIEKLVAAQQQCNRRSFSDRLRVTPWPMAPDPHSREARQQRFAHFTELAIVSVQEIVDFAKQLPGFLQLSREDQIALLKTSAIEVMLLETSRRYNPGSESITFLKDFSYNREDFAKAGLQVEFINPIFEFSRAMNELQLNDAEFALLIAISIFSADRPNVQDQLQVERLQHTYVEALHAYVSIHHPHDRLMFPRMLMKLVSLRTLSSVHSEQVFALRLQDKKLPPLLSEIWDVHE
As to the kind of experiment: Activation of GAL4 fused human LXR alpha expressed in HEK293 cells after 24 hrs by luciferase reporter gene assay. It is filed as cell-based. In short, it runs like this:
as §1

The species entered for data set [3] is Homo sapiens. As to the kind of experiment: Agonist activity at LXR in human U937 cells assessed as upregulation of ABCA1 mRNA levels at 10 uM after 6 hrs by qPCR analysis. The data set is classed as cell-based. In short, it runs like this:
(§2)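 U937 cells, 3x10⁶ in 10 ml RPMI with 10% FBS, differentiated with PMA 10 ng/ml for 72 h at 37 °C, then treated with ligand (10 μM) for 6 h. Total RNA was isolated with TRIZOL; 2 µg was reverse-transcribed for 1 h at 42 °C. Transcripts were measured by qPCR. Mean ± SD of three biological samples; ANOVA with Dunnett's test.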

A short description of data set [4]: Agonist activity at LXR in human HepG2 cells assessed as upregulation of SREBP1c mRNA levels at 10 uM after 6 hrs by qPCR analysis. The data set is classed as cell-based. In short, it runs like this:
(§3)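 HepG2 cells treated with ligand (10 μM). Total RNA was extracted with TRIZOL; 2 µg was reverse-transcribed (1 h, 42 °C). SREBP1c, FASN and SCD1 transcripts were measured by qPCR. Mean ± SD of three biological samples; ANOVA with Dunnett's test.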

For data set [5], the species on record is Homo sapiens. As to the kind of experiment: Agonist activity at LXR in human U937 cells assessed as downregulation of LPS-induced CCL2 mRNA expression at 10 uM after 6 hrs by qPCR analysis. The data set is classed as cell-based. In short, it runs like this: (§4)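 PMA-differentiated U937 cells (10 ng/ml PMA, 72 h) were given LPS 100 ng/ml together with compound (10 μM) for 6 h. CCL2 and TNFα mRNA were measured by qPCR after TRIZOL RNA extraction and reverse transcription. Three biological samples per group, mean ± SD.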
In general terms: In qPCR the cycle at which signal appears reflects the starting amount.

A short description of data set [6]: Agonist activity at LXR in human U937 cells assessed as upregulation of FASN mRNA levels at 10 uM after 6 hrs by qPCR analysis. The data set is classed as cell-based. In short, it runs like this:
as §2

The nature of data set [7]: Agonist activity at LXR in human U937 cells assessed as upregulation of SREBP1c mRNA levels at 10 uM after 6 hrs by qPCR analysis. The data set is classed as cell-based. In short, it runs like this:
as §2

The next data set deals with HEK293. As to the kind of experiment: Activation of GAL4 fused human RXR expressed in HEK293 cells at 10 uM after 24 hrs by luciferase reporter gene assay.
Data set [8] is described as follows: Agonist activity at LXR in human HepG2 cells assessed as upregulation of SCD1 mRNA levels at 10 uM after 6 hrs by qPCR analysis. The data set is classed as cell-based. A digest of the protocol: as §3
Data set [9] can be described thus: Agonist activity at LXR in human U937 cells assessed as upregulation of SCD1 mRNA levels at 10 uM after 6 hrs by qPCR analysis relative to control. It is filed as cell-based. Particulars: human, 6 h, 10 µM. A digest of the protocol: as §2
The target in data set [10] is T3, Peroxisome proliferator-activated receptor gamma (Homo sapiens) (UniProt P37231).
T3 sequence (whole entry): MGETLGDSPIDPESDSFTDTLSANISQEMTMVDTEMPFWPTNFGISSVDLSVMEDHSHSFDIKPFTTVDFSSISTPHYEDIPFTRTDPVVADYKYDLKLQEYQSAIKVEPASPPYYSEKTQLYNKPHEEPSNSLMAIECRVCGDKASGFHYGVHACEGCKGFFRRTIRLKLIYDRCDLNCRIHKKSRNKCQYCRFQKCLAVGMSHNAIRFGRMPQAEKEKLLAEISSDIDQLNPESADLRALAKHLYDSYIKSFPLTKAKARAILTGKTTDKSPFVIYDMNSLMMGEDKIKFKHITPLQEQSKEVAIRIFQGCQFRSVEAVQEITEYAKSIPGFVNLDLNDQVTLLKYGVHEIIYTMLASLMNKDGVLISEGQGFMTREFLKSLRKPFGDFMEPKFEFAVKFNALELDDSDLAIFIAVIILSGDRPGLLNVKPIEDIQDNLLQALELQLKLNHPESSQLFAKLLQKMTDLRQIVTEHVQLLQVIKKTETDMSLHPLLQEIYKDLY
As to the kind of experiment: Activation of GAL4 fused human PPARgamma expressed in HEK293 cells at 10 uM after 24 hrs by luciferase reporter gene assay.

Data set [11] can be described thus: Agonist activity at LXR in human HepG2 cells assessed as upregulation of FASN mRNA levels at 10 uM after 6 hrs by qPCR analysis. The data set is classed as cell-based. A digest of the protocol:
as §3

For data set [12], the target named is T4, Nuclear receptor subfamily 1 group I member 2 (Homo sapiens, UniProt O75469).
T4 sequence (O75469 whole entry): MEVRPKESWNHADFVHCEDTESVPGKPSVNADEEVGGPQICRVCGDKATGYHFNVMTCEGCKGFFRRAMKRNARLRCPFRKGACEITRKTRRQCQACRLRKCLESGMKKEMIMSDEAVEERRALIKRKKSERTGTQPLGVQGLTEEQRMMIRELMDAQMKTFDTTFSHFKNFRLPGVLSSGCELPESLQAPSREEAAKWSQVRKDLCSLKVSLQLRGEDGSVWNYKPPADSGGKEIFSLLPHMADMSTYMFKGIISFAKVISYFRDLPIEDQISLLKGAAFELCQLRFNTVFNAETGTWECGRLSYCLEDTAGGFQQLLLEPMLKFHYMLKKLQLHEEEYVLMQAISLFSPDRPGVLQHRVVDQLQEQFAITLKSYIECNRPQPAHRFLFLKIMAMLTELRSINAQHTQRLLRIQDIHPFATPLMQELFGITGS
As to the kind of experiment: Activation of GAL4 fused human PXR expressed in HEK293 cells at 10 uM by luciferase reporter gene assay. Particulars: hek293, 10 µM.

The species entered for data set [13] is Homo sapiens. As to the kind of experiment: Agonist activity at LXR in human U937 cells assessed as downregulation of LPS-induced TNFalpha mRNA expression at 10 uM after 6 hrs by qPCR analysis. It is filed as cell-based. In short, it runs like this:
as §4

For data set [14], the target named is T5, Oxysterols receptor LXR-beta (Homo sapiens) (UniProt P55055).
T5 sequence (whole entry): T1 sequence (P55055 whole entry)
As to the kind of experiment: Activation of GAL4 fused human LXR beta expressed in HEK293 cells after 24 hrs by luciferase reporter gene assay relative to 22R-HC. It is filed as cell-based. In short, it runs like this: (§5)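 HEK293 cells carrying the Gal4-LXR-α or Gal4-LXR-β chimera plus the pMH100X4-TK-luc and Renilla reporters. Treatment started 6 h post-transfection and ran 24 h. Dual luciferase read-out. Efficacy is given as % of the response to 8 μM 22R-HC, ± SD, from three to five independent experiments.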

Data set [15] addresses T6, Oxysterols receptor LXR-alpha (Homo sapiens) (UniProt Q13133).
T6 sequence (whole entry): T2 sequence (Q13133 whole entry)
As to the kind of experiment: Activation of GAL4 fused human LXR alpha expressed in HEK293 cells after 24 hrs by luciferase reporter gene assay relative to 22R-HC. It is filed as cell-based. In short, it runs like this: as §5

Active and inactive are the calls of the source. The calls are words filed in the database; no cut-off is given here.

On to `CC[C@H](CC(=O)[C@@H](C)[C@H]1CC[C@H]2[C@@H]3CC=C4C[C@@H](O)CC[C@]4(C)[C@H]3CC[C@]12C)C(C)C`, for which the EC50 result in data set [1] and in [2] was “Not Active” in each case.

`CC(C)[C@@H](C)C[C@H](O)[C@@H](C)[C@H]1CC[C@H]2C3=CC=C4C[C@@H](O)CC[C@]4(C)[C@H]3CC[C@]12C`: the result in the data set listed under Homo sapiens [3] and in the data set listed under Homo sapiens [5] was Active. Moreover, the Activity entry in data set [4], in data set [6], in data set [7], in [8], in [9] and in [11] was “Not Active” each time. In addition, the outcome in data set [12] was Active. Besides, the outcome (in the data set with HEK293; in [10]) was inactive.

Regarding `CC[C@@H](C(C)C)[C@@H](O)C[C@@H](C)[C@H]1CC[C@H]2[C@@H]3CC=C4C[C@@H](O)CC[C@]4(C)[C@H]3CC[C@]12C`, the result in the data set listed under Homo sapiens [3] was Active. Also, the Activity entry in data set [4], in data set [6], in data set [7], in data set [8], in [9] and in data set [11] was “Not Active” throughout. In addition, the EC50 result in [1] and in data set [2] was “Not Active” throughout.

With `CC[C@@H](C(C)C)[C@H](O)C[C@@H](C)[C@H]1CC[C@H]2[C@@H]3CC=C4C[C@@H](O)CC[C@]4(C)[C@H]3CC[C@]12C`, the outcome in the data set filed under Homo sapiens [3], in the data set filed under Homo sapiens [13] and in the data set filed under Homo sapiens [5] was Active. In addition, the Activity entry in data set [4], in data set [6], in data set [7], in [8], in data set [9] and in data set [11] was “Not Active” each time. Also, the outcome (in the data set on HEK293; in [10]) was inactive.

For `CC(C)[C@@H](C)[C@H]1O[C@@H]1[C@@H](C)[C@H]1CC[C@H]2C3=CC=C4C[C@@H](O)CC[C@]4(C)[C@H]3CC[C@]12C`, the Activity entry in data set [4], in [6], in [7], in data set [8], in [9] and in data set [11] was “Not Active” throughout. The outcome in data set [12] was Active. For the same compound, the outcome (with HEK293; in [10]) was inactive. The Efficacy was 30.4% in [14] and 93.2% in data set [15].

In the case of `CC[C@H](C[C@H](O)[C@@H](C)[C@H]1CC[C@H]2[C@@H]3CC=C4C[C@@H](O)CC[C@]4(C)[C@H]3CC[C@]12C)C(C)C`, the Activity result in data set [4], in [6], in data set [7], in [8], in data set [9] and in data set [11] was “Not Active” in each case. The EC50 result in [1] and in data set [2] was “Not Active” in each case.

As to `CC(C)[C@@H](C)C[C@@H](O)[C@@H](C)[C@H]1CC[C@H]2C3=CC=C4C[C@@H](O)CC[C@]4(C)[C@H]3CC[C@]12C`, in the data set listed under Homo sapiens [3], the result was Active. For the same compound, the Activity entry in data set [4], in data set [6], in data set [7], in data set [8], in [9] and in data set [11] was “Not Active” each time. Moreover, the EC50 entry in data set [1] and in data set [2] was “Not Active” each time.
